According to publication PMC8158791 (ACS Omega, 2021):

Tests used:
[1] = test system: chloroquine-sensitive strain 3D7 of Plasmodium falciparum; assay: In vitro antimalarial assay; assay type: cell-based; details: for IC50: Plasmodium falciparum, 3D7, 72 h, read-out: IC50 Pf3D7; for selectivity index (SI) Pf3D7: ratio CC50 (VERO)/IC50 (Pf3D7); for activity in CQ-sensitive strain (in words): 3D7
[2] = test system: chloroquine-resistant strain K1 of Plasmodium falciparum; assay: In vitro antimalarial assay; assay type: cell-based; details: for IC50: Plasmodium falciparum, K1, 72 h, read-out: IC50 PfK1; for selectivity index (SI) PfK1: ratio CC50 (VERO)/IC50 (PfK1)
[3] = test system: Plasmodium yoelii nigeriensis (a multidrug-resistant) parasite; assay: In vivo antimalarial assay in Swiss mice; details: for cure on day 28: cured/treated; for survival on day 28: survivors/treated
Outline: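 Multidrug-resistant P. yoelii nigeriensis infection in albino Swiss mice, five per group. Test compound given orally at 100 mg/kg daily × 4 days. Reference: α/β-arteether 7.5 mg/kg × 3 days. Untreated infected controls were included. Parasitaemia was assessed by Giemsa-stained smears, with % suppression on day 4 post infection. Survival and cure were followed to day 28, and MST was recorded.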

VERO cell line = assay: Cytotoxicity assay against Vero cell line; assay type: cell-based, monkey; details: read-out: cytotoxicity CC50 in VERO cell line; VERO cells, 72 h, resazurin
[4] = Cytotoxicity assay against Vero cell line; assay type: cell-based, monkey; details: monkey, Vero cells (monkey kidney cell line)
[5] = 7.5 mg/kg × 3 days, reference drug
[6] = 100 mg/kg × 4 days, oral, P. yoelii-MDR

Row | SMILES | IC50 [1] | selectivity index (SI) Pf3D7 [1] | IC50 [2] | selectivity index (SI) PfK1 [2] | also measured
1 | CCN(CC)C[C@H](CC(C)C)N(C)c1ccnc2cc(Cl)ccc12 [9e, (S)-N^2-(7-Chloroquinolin-4-yl)-N^1,N^1-diethyl-N^2,4-dimethylpentane-1,2-diamine] | 230 ± 100 nM | 262 | 540 ± 30 nM | 112 | –
2 | CCO[C@H]1O[C@@H]2O[C@@]3(C)CC[C@H]4[C@H](C)CC[C@@H]([C@H]1C)[C@@]24OO3 [α/β-arteether, reference compound] | – | – | – | – | % suppression on day 4 post infection [3, 5]: 100%; MST [3, 5]: >28 days; cure on day 28 [3, 5]: 5/5 cured; survival on day 28 [3, 5]: 5/5
3 | CC(C)C[C@@H](CN1CCCCC1)N(C)c1ccnc2cc(Cl)ccc12 [9c, (S)-7-Chloro-N-methyl-N-(4-methyl-1-(piperidin-1-yl)pentan-2-yl)quinolin-4-amine] | 150 ± 140 nM | 463 | 420 ± 230 nM | 166 | –
4 | CC(C)C[C@@H](CN1CCOCC1)N(C)c1ccnc2cc(C(F)(F)F)ccc12 [9f, (S)-N-Methyl-N-(4-methyl-1-morpholinopentan-2-yl)-7-(trifluoromethyl)quinolin-4-amine] | 2720 ± 1440 nM | 25 | 2250 ± 770 nM | 30 | –
5 | CC(C)CC(CN1CCOCC1)N(C)c1ccnc2cc(Cl)ccc12 (centres unmarked) [9b, 7-Chloro-N-methyl-N-(4-methyl-1-morpholinopentan-2-yl)quinolin-4-amine] | 1160 ± 260 nM | 44 | 1190 ± 530 nM | 43 | CC50 (VERO cell line): 50800 nM
6 | CN(c1ccnc2cc(Cl)ccc12)[C@@H](Cc1ccccc1)CN1CCCC1 [10c, (S)-7-Chloro-N-methyl-N-(1-phenyl-3-(pyrrolidin-1-yl)propan-2-yl)quinolin-4-amine] | 60 ± 160 nM | 963 | 100 nM | 577 | MST ([3]; 100 mg/kg × 4 days, oral): 9 days; % suppression on day 4 post infection [3, 6]: 93.99%; cure on day 28 ([3]; 100 mg/kg × 4 days, oral): 0/5 cured; survival on day 28 ([3]; 100 mg/kg × 4 days, oral): 0/5
7 | COc1cc([C@@H]2c3cc4c(cc3[C@H](O)[C@H]3COC(=O)[C@H]23)OCO4)cc(OC)c1OC [Podophyllotoxin, reference compound] | – | – | – | – | CC50 at 72 h [4]: 4000 nM
8 | CCN(CC)CCCC(C)Nc1ccnc2cc(Cl)ccc12 (centres unmarked) [chloroquine, reference compound] | – | – | 795 ± 150 nM | – | –
9 | CCN(CC)C[C@H](Cc1ccccc1)N(C)c1ccnc2cc(Cl)ccc12 [10d, (S)-N^2-(7-Chloroquinolin-4-yl)-N^1,N^1-diethyl-N^2-methyl-3-phenylpropane-1,2-diamine] | 210 ± 110 nM | 376 | 330 ± 60 nM | 240 | –
10 | CN(c1ccnc2cc(C(F)(F)F)ccc12)[C@@H](Cc1ccccc1)CN1CCOCC1 [10e, (S)-N-Methyl-N-(1-morpholino-3-phenylpropan-2-yl)-7-(trifluoromethyl)quinolin-4-amine] | 3890 ± 500 nM | – | – | – | activity in CQ-sensitive strain (in words) [1]: inactive
11 | CC(C)C[C@@H](CN1CCCC1)N(C)c1ccnc2cc(C(F)(F)F)ccc12 [9h, (S)-N-Methyl-N-(4-methyl-1-(pyrrolidin-1-yl)pentan-2-yl)-7-(trifluoromethyl)quinolin-4-amine] | 1240 nM | 42 | 1600 ± 910 nM | 33 | –
12 | CN(CCCN1CCCCC1)c1ccnc2cc(Cl)ccc12 [11a, 7-Chloro-N-methyl-N-(3-(piperidin-1-yl)propyl)quinolin-4-amine] | 40 nM | – | 60 ± 40 nM | 1782 | CC50 (VERO cell line): 107000 nM
13 | CCN(CC)C[C@H](CC(C)C)N(C)c1ccnc2cc(C(F)(F)F)ccc12 [9i, (S)-N^1,N^1-diethyl-N^2,4-dimethyl-N^2-(7-(trifluoromethyl)quinolin-4-yl)pentane-1,2-diamine] | 3800 ± 1050 nM | 14 | 2500 ± 1030 nM | 21 | –
14 | CN(c1ccnc2cc(Cl)ccc12)[C@@H](Cc1ccccc1)CN1CCOCC1 [10a, (S)-7-Chloro-N-methyl-N-(1-morpholino-3-phenylpropan-2-yl)quinolin-4-amine] | 1200 ± 780 nM | 28 | 1380 ± 70 nM | 24 | –
15 | CN(c1ccnc2cc(C(F)(F)F)ccc12)[C@@H](Cc1ccccc1)CN1CCCCC1 [10f, (S)-N-Methyl-N-(1-phenyl-3-(piperidin-1-yl)propan-2-yl)-7-(trifluoromethyl)quinolin-4-amine] | 1370 ± 520 nM | – | – | – | activity in CQ-sensitive strain (in words) [1]: inactive
16 | CCN(CC)C[C@H](Cc1ccccc1)N(C)c1ccnc2cc(C(F)(F)F)ccc12 [10h, (S)-N^1,N^1-Diethyl-N^2-methyl-3-phenyl-N^2-(7-(trifluoromethyl)quinolin-4-yl)propane-1,2-diamine] | 1750 ± 160 nM | – | – | – | activity in CQ-sensitive strain (in words) [1]: inactive
17 | CN(CCCN1CCOCC1)c1ccnc2cc(C(F)(F)F)ccc12 [11c, N-Methyl-N-(3-morpholinopropyl)-7-(trifluoromethyl)quinolin-4-amine] | 880 ± 280 nM | >227 | 820 ± 60 nM | >243 | –
18 | CN(CCCN1CCCC1)c1ccnc2cc(Cl)ccc12 [11b, 7-Chloro-N-methyl-N-(3-(pyrrolidin-1-yl)propyl)quinolin-4-amine] | 190 nM | 422 | 110 ± 70 nM | 729 | MST ([3]; 100 mg/kg × 4 days, oral): 8.8 days; % suppression on day 4 post infection [3, 6]: 99.8%; cure on day 28 ([3]; 100 mg/kg × 4 days, oral): 0/5 cured; survival on day 28 ([3]; 100 mg/kg × 4 days, oral): 0/5; CC50 (VERO cell line): 80200 nM
19 | CN(CCCN1CCCC1)c1ccnc2cc(C(F)(F)F)ccc12 [11d, N-Methyl-N-(3-(pyrrolidin-1-yl)propyl)-7-(trifluoromethyl)quinolin-4-amine] | 90 ± 20 nM | – | 310 ± 150 nM | 252 | MST ([3]; 100 mg/kg × 4 days, oral): 8.8 days; % suppression on day 4 post infection [3, 6]: 99.85%; cure on day 28 ([3]; 100 mg/kg × 4 days, oral): 0/5 cured; survival on day 28 ([3]; 100 mg/kg × 4 days, oral): 0/5; CC50 (VERO cell line): 78200 nM
20 | CC(C)C[C@@H](CN1CCCC1)N(C)c1ccnc2cc(Cl)ccc12 [9d, (S)-7-Chloro-N-methyl-N-(4-methyl-1-(pyrrolidin-1-yl)pentan-2-yl)quinolin-4-amine] | 80 nM | 588 | 180 ± 150 nM | 261 | MST ([3]; 100 mg/kg × 4 days, oral): 9.4 days; % suppression on day 4 post infection [3, 6]: 99.99%; cure on day 28 ([3]; 100 mg/kg × 4 days, oral): 0/5 cured; survival on day 28 ([3]; 100 mg/kg × 4 days, oral): 0/5
21 | CN(c1ccnc2cc(C(F)(F)F)ccc12)[C@@H](Cc1ccccc1)CN1CCCC1 [10g, (S)-N-Methyl-N-(1-phenyl-3-(pyrrolidin-1-yl)propan-2-yl)-7-(trifluoromethyl)quinolin-4-amine] | 680 ± 160 nM | 58 | 1770 nM | 22 | MST ([3]; 100 mg/kg × 4 days, oral): 7.2 days; % suppression on day 4 post infection [3, 6]: 62.30%; cure on day 28 ([3]; 100 mg/kg × 4 days, oral): 0/5 cured; survival on day 28 ([3]; 100 mg/kg × 4 days, oral): 0/5
22 | CN(c1ccnc2cc(Cl)ccc12)[C@@H](Cc1ccccc1)CN1CCCCC1 [10b, (S)-7-Chloro-N-methyl-N-(1-phenyl-3-(piperidin-1-yl)propan-2-yl)quinolin-4-amine] | 280 ± 130 nM | – | 490 ± 150 nM | 142 | –
23 | CC(C)C[C@@H](CN1CCCCC1)N(C)c1ccnc2cc(C(F)(F)F)ccc12 [9g, (S)-N-Methyl-N-(4-methyl-1-(piperidin-1-yl)pentan-2-yl)-7-(trifluoromethyl)quinolin-4-amine] | 2000 ± 60 nM | 21 | 2040 ± 400 nM | 21 | –
